Calls of active or inactive are those of the source. No cut-off for these calls is given here.
Tests used:
[1] = target: Kallikrein-7 (Homo sapiens) (UniProt P49862); assay: Inhibition of human KLK7 using Abz-KLYSSKQ-EDDnp as substrate at 10 uM preincubated for 5 mins followed by substrate addition by spectrofluorimetric analysis
Outline: (§1)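 Residual-activity screen in 50 mM Tris–HCl, pH 7.5. Compound stocks in DMSO:H2O 1:1 were diluted to 10 µM final, and in some runs raised to 100 µM. Inhibitor was incubated with enzyme for 5 min at 37°C. Substrate was then added: Abz-KLRSSKQ-EDDnp for KLK1, KLK5 and KLK6, or Abz-KLYSSKQ-EDDnp for KLK7. Fluorescence was read at ex 320 nm, em 420 nm and compared with an inhibitor-free control.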

Kallikrein-5 [2] = target: T1, Kallikrein-5 (Homo sapiens, UniProt Q9Y337); assay: Competitive inhibition of human KLK5 using Abz-KLRSSKQ-EDDnp as substrate preincubated for 5 mins followed by substrate addition by Lineweaver-Burk plot analysis
T1 sequence (Q9Y337 whole entry): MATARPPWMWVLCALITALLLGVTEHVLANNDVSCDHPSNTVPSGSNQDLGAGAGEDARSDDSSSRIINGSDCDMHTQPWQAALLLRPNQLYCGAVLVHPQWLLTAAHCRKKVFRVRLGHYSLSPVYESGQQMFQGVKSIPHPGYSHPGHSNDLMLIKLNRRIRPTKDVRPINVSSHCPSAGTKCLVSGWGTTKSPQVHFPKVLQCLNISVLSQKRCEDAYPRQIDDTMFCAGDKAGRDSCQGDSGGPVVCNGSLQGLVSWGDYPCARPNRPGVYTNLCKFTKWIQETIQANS
Outline: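 Human KLK5 (0.02 µg) was preincubated with inhibitor for 5 min at 37°C in 50 mM Tris–HCl, pH 7.5. Reaction was started with FRET substrate Abz-KLRSSKQ-EDDnp and read by fluorescence (ex 320 nm, em 420 nm). Initial rates were measured without inhibitor and at four inhibitor concentrations. Ki was taken as the x-intercept of 1/V0 versus inhibitor concentration at constant substrate. Mode was assigned from Lineweaver–Burk plots.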

[3] = Solubility in aqueous buffer solution at >1 uM; assay type: physicochemical
Outline: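 Solubility was tested in the aqueous assay buffer (50 mM Tris–HCl, pH 7.5) before enzymatic assays, at concentrations above 1.0 µM.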

Kallikrein-5 [4] = target: T1, Kallikrein-5; assay: Inhibition of human KLK5 using Abz-KLRSSKQ-EDDnp as substrate preincubated for 5 mins followed by substrate addition by spectrofluorimetric analysis
Outline: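 Assay in 50 mM Tris–HCl, pH 7.5, with 0.02 µg human KLK5 and inhibitor incubated 5 min at 37°C before adding Abz-KLRSSKQ-EDDnp. Fluorescence was read at ex 320 nm, em 420 nm. IC50 came from rates at five or more inhibitor concentrations across 0.01–1.0 µM. Values are means ± SD of three independent experiments.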

[5] = target: Kallikrein-5 (Homo sapiens) (UniProt Q9Y337); assay: Inhibition of human KLK5 using Abz-KLRSSKQ-EDDnp as substrate at 10 uM preincubated for 5 mins followed by substrate addition by spectrofluorimetric analysis; outline: as §1
[6] = target: Kallikrein-6 (Homo sapiens) (UniProt Q92876); assay: Inhibition of human KLK6 using Abz-KLRSSKQ-EDDnp as substrate at 10 uM preincubated for 5 mins followed by substrate addition by spectrofluorimetric analysis; outline: as §1
[7] = target: Kallikrein-1 (Homo sapiens) (UniProt P06870); assay: Inhibition of human KLK1 using Abz-KLRSSKQ-EDDnp as substrate at 10 uM preincubated for 5 mins followed by substrate addition by spectrofluorimetric analysis; outline: as §1
Kallikrein-1 (Homo sapiens), sequence (P06870 25-262 limits assumed): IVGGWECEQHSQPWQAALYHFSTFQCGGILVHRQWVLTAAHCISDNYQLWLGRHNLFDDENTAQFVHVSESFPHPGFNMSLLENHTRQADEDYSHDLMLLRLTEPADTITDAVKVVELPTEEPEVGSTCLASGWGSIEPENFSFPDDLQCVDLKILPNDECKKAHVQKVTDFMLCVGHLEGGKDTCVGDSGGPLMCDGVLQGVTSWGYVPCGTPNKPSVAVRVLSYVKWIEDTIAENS

[8] = target: Kallikrein-1 (Homo sapiens) (UniProt P06870); assay: Inhibition of human KLK1 using Abz-KLRSSKQ-EDDnp as substrate at >1 uM preincubated for 5 mins followed by substrate addition by spectrofluorimetric analysis
[9] = target: Kallikrein-6 (Homo sapiens) (UniProt Q92876); assay: Inhibition of human KLK6 using Abz-KLRSSKQ-EDDnp as substrate at >1 uM preincubated for 5 mins followed by substrate addition by spectrofluorimetric analysis
[10] = target: Kallikrein-7 (Homo sapiens) (UniProt P49862); assay: Inhibition of human KLK7 using Abz-KLYSSKQ-EDDnp as substrate at >1 uM preincubated for 5 mins followed by substrate addition by spectrofluorimetric analysis
[11] = target: Kallikrein-5 (Homo sapiens) (UniProt Q9Y337); assay: Inhibition of human KLK5 using Abz-KLRSSKQ-EDDnp as substrate at >1 uM preincubated for 5 mins followed by substrate addition by spectrofluorimetric analysis
[12] = target: Kallikrein-5 (Homo sapiens) (UniProt Q9Y337); assay: Inhibition of human KLK5 using Abz-KLRSSKQ-EDDnp as substrate at 10 to 100 uM preincubated for 5 mins followed by substrate addition by spectrofluorimetric analysis; outline: as §1
[13] = target: Kallikrein-7 (Homo sapiens) (UniProt P49862); assay: Inhibition of human KLK7 using Abz-KLYSSKQ-EDDnp as substrate at 10 to 100 uM preincubated for 5 mins followed by substrate addition by spectrofluorimetric analysis; outline: as §1
[14] = target: Kallikrein-1 (Homo sapiens) (UniProt P06870); assay: Inhibition of human KLK1 using Abz-KLRSSKQ-EDDnp as substrate at 10 to 100 uM preincubated for 5 mins followed by substrate addition by spectrofluorimetric analysis; outline: as §1
[15] = target: Kallikrein-6 (Homo sapiens) (UniProt Q92876); assay: Inhibition of human KLK6 using Abz-KLRSSKQ-EDDnp as substrate at 10 to 100 uM preincubated for 5 mins followed by substrate addition by spectrofluorimetric analysis; outline: as §1

Kallikrein-7 (Homo sapiens), sequence (P49862 30-253 limits assumed): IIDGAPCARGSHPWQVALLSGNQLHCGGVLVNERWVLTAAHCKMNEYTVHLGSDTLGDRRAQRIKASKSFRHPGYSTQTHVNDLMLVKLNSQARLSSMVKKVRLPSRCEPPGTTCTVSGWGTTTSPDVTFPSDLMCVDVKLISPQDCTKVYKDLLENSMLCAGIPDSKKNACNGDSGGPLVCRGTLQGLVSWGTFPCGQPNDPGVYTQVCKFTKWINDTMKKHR

Structure (SMILES)	inhibition [1]	Ki (Kallikrein-5 [2])	solubility [3]	IC50 (Kallikrein-5 [4])	inhibition [5]	inhibition [6]	inhibition [7]	inhibition [8]	inhibition [9]	inhibition [10]	inhibition [11]	inhibition [12]	inhibition [13]	inhibition [14]	inhibition [15]
COC(=O)[C@@H](NC(=O)C[C@H](O)[C@H](Cc1ccccc1)NC(=O)OC(C)(C)C)C(C)C	inactive	130 nM	soluble	115 nM	Active	inactive	inactive	–	–	–	–	–	–	–	–
CC(C)(C)OC(=O)N[C@@H](Cc1ccccc1)[C@@H](O)CC(=O)N[C@@H](Cc1ccccc1)C(=O)N[C@H]1CO[C@H]2[C@@H]1OC[C@H]2OCc1ccccc1	–	–	Insoluble	–	–	–	–	inactive	inactive	inactive	inactive	–	–	–	–
COC(=O)[C@@H]1CCCN1C(=O)C[C@H](O)[C@H](Cc1ccccc1)NC(=O)OC(C)(C)C	inactive	130 nM	soluble	122 nM	Active	inactive	inactive	–	–	–	–	–	–	–	–
COC(=O)[C@H](Cc1ccccc1)NC(=O)C[C@H](O)[C@H](Cc1ccccc1)NC(=O)OC(C)(C)C	inactive	120 nM	soluble	112 nM	Active	inactive	inactive	–	–	–	–	–	–	–	–
CC(C)[C@H](NC(=O)C[C@H](O)[C@H](Cc1ccccc1)NC(=O)OC(C)(C)C)C(=O)O	–	–	soluble	–	–	–	–	–	–	–	–	inactive	inactive	inactive	inactive
CC(C)(C)OC(=O)N[C@@H](Cc1ccccc1)[C@@H](O)CC(=O)N[C@@H](Cc1ccccc1)C(=O)O	–	–	soluble	–	–	–	–	–	–	–	–	inactive	inactive	inactive	inactive
CC(C)(C)OC(=O)N[C@@H](Cc1ccccc1)[C@@H](O)CC(=O)N1CCC[C@H]1C(=O)N[C@H]1CO[C@H]2[C@@H]1OC[C@H]2OCc1ccccc1	–	–	Insoluble	–	–	–	–	inactive	inactive	inactive	inactive	–	–	–	–
CC(C)(C)OC(=O)N[C@@H](Cc1ccccc1)[C@@H](O)CC(=O)N1CCC[C@H]1C(=O)O	–	–	soluble	–	–	–	–	–	–	–	–	inactive	inactive	inactive	inactive
CC(C)[C@H](NC(=O)C[C@H](O)[C@H](Cc1ccccc1)NC(=O)OC(C)(C)C)C(=O)N[C@H]1CO[C@H]2[C@@H]1OC[C@H]2OCc1ccccc1	–	–	Insoluble	–	–	–	–	inactive	inactive	inactive	inactive	–	–	–	–
